# ChEMBL document CHEMBL1154335, “2-(3-Thienyl)-5,6-dihydroxypyrimidine-4-carboxylic acids as inhibitors of HCV NS5B RdRp” (Bioorg Med Chem Lett, 2009)
# Several values for one entry are separate records, joined by “and”; a condition that tells them apart may be missing. Identical values can stand only once.
# How the values were obtained:
# Hepatitis C virus [1] = assay: Inhibition of HCV1b Cdelta55 NS5B polymerase; assay type: functional, organism-based, Hepatitis C virus subtype 1b
# Hepatitis C virus [2] = assay: Antiviral activity against Hepatitis C virus subtype 1b infected in human HuH7 cells by replicon assay; assay type: functional, organism-based, Hepacivirus hominis; conditions: genotype 1b, Huh-7
# Hepatitis C virus [3] = assay: Antiviral activity against Hepatitis C virus subtype 2a infected in human HuH7 cells by replicon assay; assay type: functional, organism-based, Hepacivirus hominis, genotype 2a, Huh-7
# Procedure, shortened: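 Full-length HCV genotype 2a infectivity assay; EC50 determined.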
# Hepatitis C virus [4] = assay: Inhibition of HCV1b Cdelta21 NS5B polymerase; assay type: functional, Hepatitis C virus subtype 1b
# Hepatitis C virus [5] = assay: Inhibition of HCV2a Cdelta21 NS5B polymerase; assay type: functional, Hepatitis C virus subtype 2a
# [6] = Inhibition of HCV2b Cdelta21 NS5B polymerase; parameters: species or system Hepatitis C virus subtype 2b
# [7] = Inhibition of HCV3a Cdelta21 NS5B polymerase; parameters: species or system Hepatitis C virus subtype 3a
# [8] = Half life in rat plasma at 3 mg/kg, iv; assay type: ADME, organism-based; parameters: dose 3 mg/kg, route intravenous
# Procedure, shortened: (§1)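 Rat, single intravenous dose of 3 mg/kg; plasma sampled for half-life, volume of distribution and turnover (clearance).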
# [9] = Volume of distribution in rat at 3 mg/kg, iv; assay type: ADME, organism-based; parameters: dose 3 mg/kg, route intravenous; conditions: in vivo; procedure, shortened: as §1
# [10] = Protein binding in rat serum; assay type: ADME, cell-free; conditions: read-out: PB
# Procedure, shortened: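 Binding to rat serum proteins measured.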
# [11] = AUC in rat plasma at 3 mg/kg, po; assay type: ADME, organism-based; parameters: dose 3 mg/kg, route oral
# Procedure, shortened: (§2)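 Rat, oral dose of 3 mg/kg; plasma exposure (AUC) measured and oral bioavailability derived.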
# [12] = Oral bioavailability in rat at 3 mg/kg; assay type: ADME, organism-based; conditions: in vivo; procedure, shortened: as §2
# [13] = Bioavailability in intramuscular dosed rat; assay type: ADME, organism-based; conditions: in vivo, im
# Procedure, shortened: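 Rat, intramuscular administration; plasma exposure measured to derive bioavailability.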
# Hepatitis C virus [14] = assay: Inhibition of wild type HCV con1 Cdelta55 NS5B polymerase; assay type: functional, Hepacivirus hominis; conditions: isolate Con1
# Procedure, shortened: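 Recombinant NS5B truncated by 55 C-terminal residues (ΔC55), genotype 1b HCV; IC50 determined from enzyme inhibition.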
# Hepatitis C virus [15] = assay: Inhibition of HCV con1 Cdelta55 NS5B polymerase G152E mutant; assay type: functional, Hepacivirus hominis; conditions: isolate Con1
# Procedure, shortened: (§3)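 IC50 determined on isolated recombinant NS5B polymerase carrying a single P156S or G152E substitution. These substitutions were identified in replicon colonies selected with […]. Wild-type enzyme was run alongside as the reference.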
# [16] = Metabolic stability in rat assessed as compound turnover at 3 mg/kg, iv; assay type: ADME, organism-based; parameters: dose 3 mg/kg, route intravenous; conditions: in vivo, read-out: Stability; procedure, shortened: as §1
# Hepatitis C virus [17] = assay: Inhibition of HCV con1 Cdelta55 NS5B polymerase P156S mutant; assay type: functional, Hepacivirus hominis; conditions: isolate Con1; procedure, shortened: as §3
# [18] = Hepatitis C virus, genotype 2a, Huh-7
SMILES,IC50 (Hepatitis C virus [1]) [nM],EC50 (Hepatitis C virus [2]) [nM],other results
O=C(O)c1nc(-c2ccsc2)nc(O)c1O,6150,,
O=C(Nc1cscc1-c1nc(O)c(O)c(C(=O)O)n1)NS(=O)(=O)c1cccc2ccccc12,36,3600,EC50 (Hepatitis C virus [3]; huh-7): 3700 nM and 9600 nM; IC50 (Hepatitis C virus [4]): 5.6 nM; IC50 (Hepatitis C virus [5]): 2.1 nM; IC50 [6]: 5.8 nM; IC50 [7]: 3.9 nM; half-life [8]: 15 h; Vd [9]: 0.1 L/kg; fraction unbound [10]: < 0.01; AUC [11]: 3.3 µM·h; bioavailability [12]: 2%; bioavailability [13]: 89%; IC50 (Hepatitis C virus [14]): 40 nM; IC50 (Hepatitis C virus [15]): 300 nM; clearance [16]: 0.2 mL/min/kg
O=C(Nc1cscc1-c1nc(O)c(O)c(C(=O)O)n1)NS(=O)(=O)c1ccc2ccccc2c1,48,32000,
O=C(Nc1cscc1-c1nc(O)c(O)c(C(=O)O)n1)NS(=O)(=O)c1cccc(Cl)c1Cl,12,2400,EC50 (Hepatitis C virus [3]; [18]): 4900 nM
CS(=O)(=O)NC(=O)Nc1cscc1-c1nc(O)c(O)c(C(=O)O)n1,426,,
CC(C)(C)OC(=O)Nc1cscc1-c1nc(O)c(O)c(C(=O)O)n1,8280,,
O=C(Nc1cscc1-c1nc(O)c(O)c(C(=O)O)n1)OCc1ccccc1,326,,
O=C(Nc1sccc1-c1nc(O)c(O)c(C(=O)O)n1)OCc1ccccc1,343,,
Cc1ccccc1S(=O)(=O)NC(=O)Nc1cscc1-c1nc(O)c(O)c(C(=O)O)n1,47,16000,
O=C(Nc1cscc1-c1nc(O)c(O)c(C(=O)O)n1)NS(=O)(=O)c1ccccc1Br,74,3400,IC50 (Hepatitis C virus [14]): 60 nM; IC50 (Hepatitis C virus [15]): 400 nM; IC50 (Hepatitis C virus [17]): 70 nM
O=C(Nc1cscc1-c1nc(O)c(O)c(C(=O)O)n1)NS(=O)(=O)c1cccc(Br)c1,38,37000,
O=C(Nc1cscc1-c1nc(O)c(O)c(C(=O)O)n1)NS(=O)(=O)c1ccc(Cl)cc1,85,26000,
O=C(Nc1cscc1-c1nc(O)c(O)c(C(=O)O)n1)NS(=O)(=O)c1ccccc1,62,32000,
O=C(Nc1cscc1-c1nc(O)c(O)c(C(=O)O)n1)NS(=O)(=O)c1ccccc1Cl,78,2600,EC50 (Hepatitis C virus [3]; [18]): 6600 nM
O=C(Cc1ccccc1Cl)Nc1cscc1-c1nc(O)c(O)c(C(=O)O)n1,2610,,
O=C(NCc1ccccc1)Nc1cscc1-c1nc(O)c(O)c(C(=O)O)n1,873,,
O=C(NCc1ccccc1Cl)Nc1cscc1-c1nc(O)c(O)c(C(=O)O)n1,258,,
O=C(NCc1ccccc1Cl)Nc1ccsc1-c1nc(O)c(O)c(C(=O)O)n1,,,IC50 (Hepatitis C virus [14]): 180 nM; IC50 (Hepatitis C virus [15]): 800 nM; IC50 (Hepatitis C virus [17]): 170 nM
O=C(O)c1nc(-c2cccs2)nc(O)c1O,2600,,
Cn1c(-c2cccs2)nc(C(=O)O)c(O)c1=O,,,IC50 (Hepatitis C virus [14]): 4600 nM; IC50 (Hepatitis C virus [15]): 3200 nM; IC50 (Hepatitis C virus [17]): 5600 nM
O=C(O)c1nc(-c2ccccc2)nc(O)c1O,30000,,
